FXN GAA850 act – FXN promoter activators, primary screen, cell-based, luciferase luminescence, HEK293 lucGAA850. hit rate 0.56% among 360,000. activation, % at 6 µM. HEK293 lucGAA850 FXN promoter luciferase reporter, 24 h; percent of 10 µM SAHA response;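 active means activation above the average of all compounds screened plus 3 SD, cutoff fixed separately per campaign, cut at about 7.5% in these data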
T cell HTS – modulators of CD8 T cell-vesicle binding, primary screen, mouse 2C CD8+ T cells, flow cytometry | response (vesicle binding), % at 7 µM | 2C CD8+ T cell-vesicle binding; hits give low values | hit rate 0.068% among 330,000 | AID 2052, 2009;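 active means response, share of CD8 T cells binding vesicles, and their 90th percentile fluorescence all below set limits, cut at about 80% in these data, passing the limit was not always enough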;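 further: values below 100% mean blocked vesicle binding to the CD8+ T cells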
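Material: 2C TCR transgenic mouse naive CD8+ T cells, MACS-purified. Also added: QL9-charged Drosophila Ld/ICAM-1/B7-1 vesicles. Timing: binding 1.5 h at 37 °C. Measured by: high-throughput flow cytometry with anti-B7-1 and anti-CD8 staining. Read-out: percent CD8+ FL2 mean versus row control. Controls: Unloaded micro-vesicles (low), QL9 vesicles with 0.7% DMSO (high).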
NR2E3 ag-1 – inhibitors of NR2E3-RetCOR corepressor binding, primary screen, NR2E3 agonist project, biochemical, TR-FRET, GST-NR2E3, biotin-RetCOR | Photoreceptor-specific nuclear receptor (Homo sapiens), Q9Y5X4 | 1536-well | hit rate 0.12% among 320,000 | inhibition of corepressor binding, % at 4.78 µM;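 active means percent inhibition above the cutoff of mean plus 3 SD of all tested compounds, set per screening campaign, cut at about 20% in these data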
Target sequence (Q9Y5X4 whole entry, looked up): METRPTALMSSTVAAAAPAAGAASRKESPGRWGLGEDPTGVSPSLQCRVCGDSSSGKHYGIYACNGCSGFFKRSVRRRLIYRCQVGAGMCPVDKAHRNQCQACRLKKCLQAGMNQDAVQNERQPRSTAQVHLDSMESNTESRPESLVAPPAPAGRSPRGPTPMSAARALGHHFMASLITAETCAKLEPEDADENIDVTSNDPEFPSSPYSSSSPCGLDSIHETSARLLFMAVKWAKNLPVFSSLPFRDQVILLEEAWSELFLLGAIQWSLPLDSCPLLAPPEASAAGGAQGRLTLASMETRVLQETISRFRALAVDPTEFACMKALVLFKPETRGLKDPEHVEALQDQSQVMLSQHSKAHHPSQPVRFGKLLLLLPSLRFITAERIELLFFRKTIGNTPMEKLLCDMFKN
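System: GST-NR2E3 and biotin-RetCOR proteins; probe or stimulus: 7 nM biotin-RetCOR; doses: compound at 4.8 µM, single dose; schedule: Compound–protein incubation for 5 h at 4 °C; detection: time-resolved FRET; read-out: percent inhibition; controls: biotin wells as high control, 0.6% DMSO wells as low control; format: 1536-well plates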
NR2E3 ag-2 – NR2E3 agonists in two-hybrid cells, primary screen, cell-based, luminescence, CHO-S, Gal4-NCOR/VP16-NR2E3; luciferase; AID 602229, 2012; inhibition of corepressor binding, % at 3.98 µM; hit rate 0.35% among 360,000; Photoreceptor-specific nuclear receptor (Homo sapiens), Q9Y5X4;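 active means inhibition above the mean of all tested compounds plus 3 SD, cut at about 70% in these data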;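 further: higher means lower luciferase signal from less NR2E3 corepressor binding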
Myeloid diff MLP – induction of myeloid progenitor differentiation, primary screen, cell-based, flow cytometry, MLPCN library; ER-HoxA9 myeloid progenitors, lysozyme-GFP differentiation; calls only at 10 µM; hit rate 1% among 360,000; AID 624256, 2012;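 active means normalized GFP-positive differentiation at or above the plate's own cutoff, the solvent-only control mean plus 3 SD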;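 further: cells exposed to compound for four days before flow analysis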
Myeloid diff CP1 – inducers of myeloid progenitor differentiation, confirmation, cell-based, GFP/Mac1 flow cytometry, cherry pick 01 | ER-HoxA9 myeloid progenitors, GFP/Mac1 double-positive flow | AID 651706, 2012 | calls only | hit rate 2% among 2,300 | shares compounds with Myeloid diff MLP;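 active means share of green or green-and-red cells above 9 and 9% in run 1 or 4 and 3% in run 2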
GFP autofluor – compound fluorescence in myeloid differentiation counter-screen; hit rate 7.4% among 2,300; AID 651707; fluorescence response, % (no concentration beside the values); ER-HoxA9 myeloid progenitors, no estrogen, GFP autofluorescence flow cytometry; vehicle wells 0%, positive control 100%; shares compounds with Myeloid diff MLP;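 active means over 5% cells positive for green fluorescent reporter, or over 2% positive for both it and APC stain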
A number is an active result; . = inactive; / = no result given; + = active, no number; ! = not confirmed by another sample. Most compounds without a hit are left out; they make up all but 2% or so of the library.

SMILES	FXN GAA850 act	T cell HTS	NR2E3 ag-1	NR2E3 ag-2	Myeloid diff MLP	Myeloid diff CP1	GFP autofluor
COc1ccccc1Cc1c(C(C)(C)C)nc2c3ccccc3ccn12	/	/	/	.	+	.	.
CCc1c(-c2ccccc2F)ncn1Cc1cccc(-c2ccccc2)c1	/	/	/	/	.	.	.
Cc1c(C(=O)O)sc2nc3n(c(=O)c12)CCC(C)CC3 (configuration not stated)	.	.	.	.	+	.	.
COc1ccccc1C(C(=O)c1ccccc1)c1ccc2ccccc2c1 (configuration not stated)	/	/	/	/	.	/	/
CCSc1ccc(-c2cc(NC=O)c3ncc(-c4cccc(C(=O)NCCN(C)C)c4)n3c2)cc1	.	/	/	.	/	/	/
Cc1ccc(O)c(C=Nc2ccc3[nH]ncc3c2)c1	.	.	.	.	.	/	/
O=C(O)C1Nc2c(cccc2C(F)(F)F)C2C=CCC12 (configuration not stated)	/	.	/	/	/	/	/
CN1CCc2c(sc(/N=C/c3c[nH]c4ccccc34)c2C#N)C1	.	.	.	.	+	.	16
Cc1cc(NC(=O)CSc2nc(C3CC3)nc3sc(C)c(C)c23)no1	.	.	.	.	.	.	2.7
CCOc1ccc(N=c2scc(-c3ccc(OC)cc3)n2CCO)cc1	.	.	.	.	.	.	.
CCCS(=O)(=O)NC(=O)C1(C)CCN(C(=O)c2ccc(F)cc2Cl)C1 (configuration not stated)	.	/	/	.	.	/	/
COc1cc(NC(=O)c2cc(S(=O)(=O)N3CCCCC3)ccc2N2CCOCC2)cc(OC)c1	.	.	.	.	+	.	.
COc1ccc(NC(=O)C[C@H]2C(=O)N(c3ccc(Br)cc3)C[C@@H]2CSC)cc1	.	/	/	.	.	.	.
O=C(CSc1ccc(-c2cccc([N+](=O)[O-])c2)nn1)N1CCCC1	.	.	.	.	.	/	/
Cc1ccc(O)c(NC(=O)CSc2ccc(Cl)cc2)c1	.	.	.	.	.	.	.
CCC(=O)Nc1cccc(C(=O)/C=C/c2ccccc2)c1	.	.	.	.	.	.	.
CN(c1ccccc1)S(=O)(=O)c1cccc(NC(=O)c2ccc(Cl)c([N+](=O)[O-])c2)c1	.	.	/	.	.	/	/
COc1cc(-c2cnc3c(NC=O)cc(-c4ccc(S(C)(=O)=O)cc4)cn23)cc(OC)c1OC	.	/	/	.	+	.	.
COc1ccc(C2CN=NC2C(=O)c2ccccc2)cc1 (configuration not stated)	.	/	/	.	.	/	/
COc1ccc2c(c1)[C@H]1[C@H](CO2)[C@H](c2ccccc2)[C@]2(C)C(=O)Nc3ccc(C)cc3C(=O)N12	.	.	/	.	.	/	/
O=C(Cn1sc2ccccc2c1=O)NC12CC3CC(CC(C3)C1)C2	.	.	.	.	.	/	/
Cc1ccccc1COc1cccn2c(N(C)C(=O)CCC3CCCC3)c(C)nc12	.	/	/	.	.	/	/
O=S(=O)(NCC(c1ccc2c(c1)OCO2)N1CCOCC1)c1ccccc1 (configuration not stated)	.	.	.	.	.	/	/
Cc1cc(C)cc(NC(=S)NCC2CCCO2)c1 (configuration not stated)	.	.	.	.	.	.	.
CN1CCN(c2ccc(-c3cc(NC=O)c4ncc(-c5ccc(F)c(Cl)c5)n4c3)cc2)CC1	.	/	/	.	+	.	.
SMILES	FXN GAA850 act	T cell HTS	NR2E3 ag-1	NR2E3 ag-2	Myeloid diff MLP	Myeloid diff CP1	GFP autofluor
COc1cc(/C=C2/C(=N)N3N=C(CC(=O)N4CCOCC4)SC3=NC2=O)ccc1OCc1ccc(F)cc1	.	.	.	.	.	/	/
Nc1ncnc2c1ncn2C1OCC(O)C1O (configuration not stated)	/	/	/	.	.	/	/
Clc1ccc2nc(-c3ccc4c(c3)OCO4)cn2c1	.	.	.	.	.	.	.
O=[N+]([O-])c1ccc(S(=O)(=O)Nc2ccc(-c3ccccc3)cc2)cc1	.	/	/	.	.	/	/
CCN1CCN(c2ccc(S(=O)(=O)N3CCCCC3)cc2NC(=O)/C=C/c2ccc(OC(F)F)cc2)CC1	.	.	.	.	.	.	.
Cc1cc(-n2cnnn2)cc(C)c1S(=O)(=O)NCCOc1ccccc1	.	.	.	.	.	/	/
O=C(NCCCNCc1ccccc1)c1ccccn1	.	.	.	.	+!	.	.
COCCN(C(=O)CSc1nc2ccccc2s1)c1c(N)n(Cc2ccccc2)c(=O)[nH]c1=O	.	/	/	.	+	.	.
Cn1nccc1C(=O)Nc1sc2c(c1C(N)=O)CCCC2	.	.	.	.	.	.	.
C#CC[N+](CC)(CC)CC#Cc1ccccc1	.	.	.	.	+	+	.
CC1=CC(=C(C#N)C#N)c2ccccc2N1C	.	.	.	.	.	.	.
O=C(CCn1c(=O)sc2ccccc21)NC1=NCCS1	.	/	.	.	.	.	.
CCCNC(=O)COC(=O)c1ccccc1OCc1ccc(Cl)cc1	.	.	.	.	+	.	.
COc1ccc(-c2ccc(CN3C(C)C(=O)N(Cc4cn(CCC5OCCO5)nn4)CCS3(=O)=O)cc2)cc1OC (configuration not stated)	.	/	/	.	.	/	/
Cn1ccc2c(N3CCCCCCC3)cc3c(c21)C1CCC3O1 (configuration not stated)	/	/	/	.	+	.	.
CC1CCN(c2ccc3c(c2)S(=O)(=O)c2cccc(C(=O)NC4CCCCC4)c2C3=O)CC1	.	.	.	.	+	.	.
COc1ccc2c(c1)C(=O)N1[C@H]3c4cc(C)ccc4OC[C@@H]3[C@H](c3ccccc3)[C@]1(C)C(=O)N2	.	/	.	.	+	.	.
CCc1ccc(CNCc2ccc(OCC(O)CN(C)Cc3ccccc3)cc2)nc1 (configuration not stated)	.	.	.	.	+	.	.
CN1/C(=C\C(=O)c2cncc(Br)c2)C(C)(C)c2ccccc21	.	.	.	.	+	.	20
CN(C)c1ccc(-c2cc(NC=O)c3ncc(-c4ccc(F)c(Cl)c4)n3c2)cc1	.	/	/	.	+	.	.
O=C(Nc1cccc(S(=O)(=O)N2CCCCCC2)c1)C1CCC1	.	.	.	.	.	.	.
O=C(NCc1ccccc1)C12CN(Cc3ccccc3)CC1C(c1cccc([N+](=O)[O-])c1)=NO2 (configuration not stated)	.	/	.	.	.	.	.
